Experimental data reported in ChEMBL document CHEMBL1148395, “Synthesis, biological properties, and molecular modeling investigations of novel 3,4-diarylpyrazolines as potent and selective CB(1) cannabinoid receptor antagonists” (J Med Chem, 2004).

Key:
[1] = target: T1, Cannabinoid receptor 1 (Homo sapiens, UniProt P21554); assay: biochemical; type: cell-based, CHO
[2] = target: T1, Cannabinoid receptor 1; assay: Antagonistic activity towards cannabinoid receptor 1 expressed as [3H]Arachidonic acid release in CHO cells; type: functional, cell-based; details: read-out: pA2 (converted)
[3] = target: Cannabinoid receptor 2 (Homo sapiens, UniProt P34972); assay: Affinity to displace CP-55940 binding from Cannabinoid receptor 2 of human expressed in CHO cells; type: cell-based
Method in brief: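 Bound and free ligand separated by glass-fibre filtration, filter radioactivity counted by liquid scintillation. IC50 values from at least two independent measurements combined and converted to Ki by Cheng-Prusoff.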

[4] = target: Cannabinoid receptor 1 (Rattus norvegicus) (UniProt P20272); assay: In vivo effective dose to antagonise cannabinoid receptor 1 agonist (CP-55940) induced hypotension in rat upon peroral administration; type: functional, organism-based
[5] = target: Cannabinoid receptor 1 (Mus musculus) (UniProt P47746); assay: In vivo least effective dose required to antagonise cannabinoid receptor 1 agonist (WIN-55212) induced hypothermia in mouse upon peroral administration
[6] = Mean percentage of compound transport through P-glycoprotein; expressed as p-glycoprotein affinity; type: ADME
Method in brief: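 Human MDR1 P-glycoprotein transport across a monolayer of PK1 LLC MDR cells; compound added at 1 µg/mL to one side. Bottom-to-top and top-to-bottom transport measured; Pgp factor taken as the ratio of bottom-to-top to top-to-bottom transport, given as mean percentage of compound transported.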

[7] = Mean percentage of compound transport through membrane; expressed as membrane transport; type: ADME
Method in brief: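 Transport across a PK1 LLC MDR (human MDR1) cell monolayer with compound at 1 µg/mL added to one side. Membrane passage taken as the mean percentage of compound moved bottom-to-top and top-to-bottom at 3 h after addition.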

[8] = Partition coefficient (logP); type: physicochemical; details: octanol/water
Method in brief: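 n-Octanol/water partition measured by RP-HPLC following an OECD method. Mobile phase buffered at pH > 11 on an aluminum-based octadecyl stationary phase.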

Chain of Cannabinoid receptor 1 (Mus musculus) (P47746 whole entry, looked up): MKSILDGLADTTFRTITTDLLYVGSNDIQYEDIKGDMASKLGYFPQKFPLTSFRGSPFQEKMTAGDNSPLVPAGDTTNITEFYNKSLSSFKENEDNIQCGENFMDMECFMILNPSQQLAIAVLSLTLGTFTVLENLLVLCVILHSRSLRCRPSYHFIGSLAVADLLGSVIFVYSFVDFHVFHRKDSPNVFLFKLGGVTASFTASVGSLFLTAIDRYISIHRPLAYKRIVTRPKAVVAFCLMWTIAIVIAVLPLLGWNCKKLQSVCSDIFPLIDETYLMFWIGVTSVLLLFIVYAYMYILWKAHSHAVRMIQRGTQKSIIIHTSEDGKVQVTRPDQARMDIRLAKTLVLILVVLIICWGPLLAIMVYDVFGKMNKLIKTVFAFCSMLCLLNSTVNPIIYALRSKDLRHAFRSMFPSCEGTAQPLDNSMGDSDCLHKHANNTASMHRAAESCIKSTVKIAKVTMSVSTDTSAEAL
Chain of Cannabinoid receptor 1 (Rattus norvegicus) (P20272 whole entry): as the sequence (P47746 whole entry, looked up) above, with D95E counted along it
Chain of Cannabinoid receptor 2 (P34972 whole entry): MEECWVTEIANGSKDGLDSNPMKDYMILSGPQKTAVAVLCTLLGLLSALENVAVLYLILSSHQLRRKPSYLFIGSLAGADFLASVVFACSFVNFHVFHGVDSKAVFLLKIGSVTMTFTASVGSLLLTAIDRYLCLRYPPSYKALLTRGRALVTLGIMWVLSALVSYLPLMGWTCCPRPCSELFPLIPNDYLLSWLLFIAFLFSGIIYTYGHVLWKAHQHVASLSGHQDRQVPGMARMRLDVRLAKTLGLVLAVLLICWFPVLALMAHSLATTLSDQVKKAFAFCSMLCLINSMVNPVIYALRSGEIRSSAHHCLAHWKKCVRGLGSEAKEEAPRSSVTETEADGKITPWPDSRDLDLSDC
T1 sequence (P21554 whole entry): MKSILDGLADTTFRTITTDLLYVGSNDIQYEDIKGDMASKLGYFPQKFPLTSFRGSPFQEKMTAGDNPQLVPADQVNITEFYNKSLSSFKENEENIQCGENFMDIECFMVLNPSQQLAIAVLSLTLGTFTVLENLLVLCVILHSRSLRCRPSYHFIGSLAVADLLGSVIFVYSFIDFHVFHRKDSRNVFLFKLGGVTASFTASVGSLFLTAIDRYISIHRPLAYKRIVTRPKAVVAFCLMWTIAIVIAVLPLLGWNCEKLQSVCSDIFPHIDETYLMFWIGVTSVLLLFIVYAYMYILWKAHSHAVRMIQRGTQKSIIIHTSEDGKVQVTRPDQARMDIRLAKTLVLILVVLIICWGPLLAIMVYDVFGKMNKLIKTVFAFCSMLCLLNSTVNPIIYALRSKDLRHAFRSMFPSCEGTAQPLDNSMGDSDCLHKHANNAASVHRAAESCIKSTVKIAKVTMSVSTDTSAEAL

| Compound | Ki [1] [µM] | Kb [2] [µM] | Ki [3] [µM] | further results |
| --- | --- | --- | --- | --- |
| CNC(=NS(=O)(=O)c1ccc(C(F)(F)F)cc1)N1CC(c2ccccc2)C(c2ccc(Cl)cc2)=N1 (centres undefined) | 0.221 | 0.000501 | > 1 | – |
| C/N=C(\NS(=O)(=O)c1ccc(C(F)(F)F)cc1)N1C[C@@H](c2ccccc2)C(c2ccc(Cl)cc2)=N1 | – | – | – | ED50 [4]: > 30 mg/kg; LED [5]: > 30 mg/kg |
| CN=C(NS(=O)(=O)c1ccc(C(F)(F)F)cc1)N1C[C@@H](c2ccccc2)C(c2ccc(Cl)cc2)=N1 | 0.293 | 0.0316 | > 1 | – |
| N=C(NS(=O)(=O)c1ccc(Cl)cc1)N1CC(c2ccccc2)C(c2ccc(Cl)cc2)=N1 (centres undefined) | – | – | – | ED50 [4]: > 30 mg/kg; LED [5]: > 30 mg/kg |
| CN/C(=N\S(=O)(=O)c1ccc(Cl)cc1)N1CC(c2ccccc2)C(c2ccc(Cl)cc2)=N1 (centres undefined) | – | – | – | ED50 [4]: 15 mg/kg |
| CNC(=NS(=O)(=O)c1cccc(Cl)c1)N1CC(c2ccccc2)C(c2ccc(Cl)cc2)=N1 (centres undefined) | 0.0139 | 0.00251 | > 1 | – |
| COc1ccc(S(=O)(=O)NC(=N)N2CC(c3ccccc3)C(c3ccc(Cl)cc3)=N2)cc1 (centres undefined) | 0.196 | 0.00501 | > 1 | – |
| C/N=C(\NC(=O)c1ccc(Cl)cc1)N1CC(c2ccccc2)C(c2ccc(Cl)cc2)=N1 (centres undefined) | 0.0706 | 0.002 | – | – |
| CN=C(NS(=O)(=O)c1ccc(Cl)cc1)N1C[C@H](c2ccccc2)C(c2ccc(Cl)cc2)=N1 [IBIPINABANT] | – | – | – | Activity [6]: 1.4; Activity [7]: 14.8; logP [8]: 4.8 |
| O=C(NS(=O)(=O)c1ccc(Cl)cc1)N1CC(c2ccccc2)C(c2ccc(Cl)cc2)=N1 (centres undefined) | > 1 | – | – | – |
| CS/C(=N\S(=O)(=O)c1ccc(C(F)(F)F)cc1)N1CC(c2ccccc2)C(c2ccc(Cl)cc2)=N1 (centres undefined) | 0.0166 | 0.0002 | > 1 | – |
| C/N=C(\NS(=O)(=O)c1ccc(F)cc1)N1CC(c2ccccc2)C(c2ccc(Cl)cc2)=N1 (centres undefined) | 0.338 | 0.00316 | > 1 | – |
| CN(C)/C(=N\S(=O)(=O)c1ccc(Cl)cc1)N1CC(c2ccccc2)C(c2ccc(Cl)cc2)=N1 (centres undefined) | 0.28 | 0.00316 | > 1 | Activity [6]: 1.4; Activity [7]: 15.2; logP [8]: 4.8; ED50 [4]: > 30 mg/kg |
| CN=C(NS(=O)(=O)c1ccc(Cl)cc1)N1CC(c2ccc(F)cc2)C(c2ccc(Cl)cc2)=N1 (centres undefined) | 0.584 | – | – | – |
| Cc1cc(C)c(S(=O)(=O)NC(=N)N2CC(c3ccccc3)C(c3ccc(Cl)cc3)=N2)c(C)c1 (centres undefined) | 0.0242 | 0.000398 | > 1 | – |
| C/N=C(\NS(=O)(=O)c1ccc(C(F)(F)F)cc1)N1C[C@H](c2ccccc2)C(c2ccc(Cl)cc2)=N1 | – | – | – | ED50 [4]: 2 mg/kg; LED [5]: 1 mg/kg |
| CN(C)/C(=N\S(=O)(=O)c1ccc(F)cc1)N1CC(c2ccccc2)C(c2ccc(Cl)cc2)=N1 (centres undefined) | > 1 | > 0.0316 | > 1 | – |

| Compound | Ki [1] [µM] | Kb [2] [µM] | Ki [3] [µM] | further results |
| --- | --- | --- | --- | --- |
| C/N=C(\NS(=O)(=O)c1ccc(C)cc1)N1CC(c2ccccc2)C(c2ccc(Cl)cc2)=N1 (centres undefined) | – | 0.00251 | – | – |
| N=C(NS(=O)(=O)c1ccc(F)cc1)N1CC(c2ccccc2)C(c2ccc(Cl)cc2)=N1 (centres undefined) | 0.0526 | 0.001 | > 1 | – |
| Cc1ccc(S(=O)(=O)NC(=N)N2CC(c3ccccc3)C(c3ccc(Cl)cc3)=N2)cc1 (centres undefined) | 0.197 | 0.00398 | > 1 | ED50 [4]: > 30 mg/kg; LED [5]: > 30 mg/kg |
| C/N=C(\NS(=O)(=O)c1ccc(Cl)cc1)N1CC(c2ccccc2)C(c2ccc(F)cc2)=N1 (centres undefined) | 0.214 | 0.0251 | – | – |
| C/N=C(\NS(=O)(=O)c1ccc(C(F)(F)F)cc1)N1CC(c2ccccc2)C(c2ccc(Cl)cc2)=N1 (centres undefined) | – | – | – | ED50 [4]: 8.9 mg/kg; LED [5]: 3 mg/kg |
| CN=C(NS(=O)(=O)c1ccc(Cl)cc1)N1CC(c2ccc(Cl)cc2)C(c2ccc(Cl)cc2)=N1 (centres undefined) | 0.255 | – | – | – |
| C/N=C(\NS(=O)(=O)c1ccccc1)N1CC(c2ccccc2)C(c2ccc(Cl)cc2)=N1 (centres undefined) | 0.17 | 0.0316 | – | – |
| C/N=C(\NS(=O)(=O)c1ccc2ccccc2c1)N1CC(c2ccccc2)C(c2ccc(Cl)cc2)=N1 (centres undefined) | 0.0218 | 0.00316 | – | – |
| C/N=C(\NS(=O)(=O)c1ccc(Cl)cc1)N1C[C@@H](c2ccccc2)C(c2ccc(Cl)cc2)=N1 | – | – | – | ED50 [4]: > 30 mg/kg |
| C/N=C(\NS(=O)(=O)c1c(C)cc(C)cc1C)N1CC(c2ccccc2)C(c2ccc(Cl)cc2)=N1 (centres undefined) | 0.0542 | 0.000398 | – | – |
| CN=C(NS(=O)(=O)c1ccc(OC)cc1)N1CC(c2ccccc2)C(c2ccc(Cl)cc2)=N1 (centres undefined) | 0.0229 | 0.01 | – | – |
| C/N=C(\NS(=O)(=O)c1cccc(C(F)(F)F)c1)N1CC(c2ccccc2)C(c2ccc(Cl)cc2)=N1 (centres undefined) | 0.0365 | 0.000794 | > 1 | – |
| C/N=C(\NS(=O)(=O)c1ccccc1Cl)N1CC(c2ccccc2)C(c2ccc(Cl)cc2)=N1 (centres undefined) | 0.0754 | 0.00501 | > 1 | – |
| CN/C(=N\S(=O)(=O)c1ccc(Cl)cc1)N1C[C@H](c2ccccc2)C(c2ccc(Cl)cc2)=N1 | – | – | – | ED50 [4]: 5.5 mg/kg |
| CN/C(=N/S(=O)(=O)c1ccc(C(F)(F)F)cc1)N1C[C@H](c2ccccc2)C(c2ccc(Cl)cc2)=N1 | 0.0359 | 0.001 | 3.51 | – |
| NC(=NS(=O)(=O)c1ccc(Cl)cc1)N1CC(c2ccccc2)C(c2ccc(Cl)cc2)=N1 (centres undefined) | 0.0161 | 0.000316 | > 1 | Activity [6]: 1.7; Activity [7]: 7; logP [8]: 4.3 |
